In data set [1] the test system is HeLa. Briefly: Cytotoxicity against human HeLa cells at 1 uM after 72 hrs by MTT assay. It counts as functional. Particulars: read-out: GI. Put shortly:
(§1)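 Cells plated at 2000–5000/well, attached overnight at 37 °C. DMSO stocks (100 mM) serially diluted in medium to a final 1 µM, tested in duplicate wells. Exposure 72 h at 37 °C, 5% CO₂. MTT (5 mg/mL, 10 µL) added for 4 h. Lysis in 10% SDS / 5% isopropanol / 0.012 N HCl, then OD read at 580–680 nm.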

The nature of data set [2]: Efflux ratio of apparent permeability from basolateral to apical side over apical to basolateral side in human Caco2 cells at 10 uM after 90 mins by LC-MS/MS analysis. It counts as ADME, cell-based, Caco-2. Particulars: Caco-2. Put shortly:
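Caco-2 cells cultured 21 days on 24-well inserts, TEER >250 Ω·cm². Monolayers pre-incubated in HBSS pH 7.4 at 37 °C. Compound added to the donor side at 10 µM, 37 °C, 5% CO₂, 90 min, in the A-to-B and B-to-A directions. Donor and receiver levels measured by LC-MS/MS. Papp calculated from receiver amount, membrane area 0.7 cm², time and initial donor concentration. Efflux ratio = B–A/A–B.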

Data set [3] is described as follows: Apparent permeability from apical to basolateral side in human Caco2 cells at 10 uM after 90 mins by LC-MS/MS analysis. Format: ADME, cell-based, Caco-2. The following applies: Caco-2.
Data set [4] has as its system MCF7. Briefly: Cytotoxicity against human MCF7 cells after 72 hrs by MTT assay. It counts as functional, cell-based. The following applies: MCF7, 72 h. Put shortly:
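MCF-7 cells exposed to compound for 72 h and read by MTT. At least six replicate wells per assay, run on three separate occasions. IC₅₀ given as mean with standard deviation.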

Data set [5] is described as follows: Apparent permeability from basolateral to apical side in human Caco2 cells at 10 uM after 90 mins by LC-MS/MS analysis. Format: ADME, cell-based, Caco-2. The following applies: Caco-2.
In data set [6] the test system is A-375. Briefly: Cytotoxicity against human A375 cells at 1 uM after 72 hrs by MTT assay. It counts as functional. Particulars: A-375, 72 h, read-out: GI. Put shortly: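 Cells plated at 2000–5000/well, attached overnight at 37 °C. DMSO stocks (100 mM) serially diluted in medium to a final 1 µM, tested in duplicate wells. MTT (5 mg/mL, 10 µL) added for 4 h. Lysis in 10% SDS / 5% isopropanol / 0.012 N HCl, then OD read at 580–680 nm.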

The test system of data set [7] is MCF7. Nature of the data set: Cytotoxicity against human MCF7 cells at 1 uM after 72 hrs by MTT assay. Particulars: MCF7, 72 h, read-out: GI. It counts as functional. Put shortly:
as §1

The subject of data set [8] is DU-145. Nature of the data set: Cytotoxicity against human DU145 cells at 1 uM after 72 hrs by MTT assay. It counts as functional. The following applies: DU-145, 72 h, read-out: GI. The essentials: as §1
Data set [9] relates to HT-29. Nature of the data set: Cytotoxicity against human HT-29 cells at 1 uM after 72 hrs by MTT assay. It counts as functional. The following applies: HT-29, 72 h, read-out: GI. Put shortly:
as §1

Data set [10] has as its system A2780. Briefly: Cytotoxicity against human A2780 cells at 1 uM after 72 hrs by MTT assay. Format: functional. Particulars: A2780, 72 h, read-out: GI. Put shortly: as §1
Data set [11] has as its system HL-60. Nature of the data set: Cytotoxicity against human HL60 cells at 1 uM after 72 hrs by MTT assay. Particulars: HL-60, 72 h, read-out: GI. It counts as functional. The essentials: as §1
The test system of data set [12] is NCI-H460. Nature of the data set: Cytotoxicity against human NCI-H460 cells at 1 uM after 72 hrs by MTT assay. It counts as functional. Particulars: NCI-H460, 72 h, read-out: GI. Put shortly: as §1

For `CO[C@H]1C(=O)[C@]2(C)CC[C@H]3OC[C@@]3(OC(C)=O)[C@H]2[C@H](OC(=O)c2ccccc2)[C@]2(O)C[C@H](OC(=O)[C@H](O)[C@H](CC(C)C)NC(=O)OC(C)(C)C)C(C)=C1C2(C)C`, the inhibition of growth at 1 µM in data set [1] worked out at 99.3%. The efflux ratio at 1.5 h, 10 µM in data set [2] came out at 5.12. For the same molecule, the Papp A→B at 1.5 h, 10 µM in data set [3] amounted to 7.17 ×10⁻⁶ cm/s. The concentration for half-maximal inhibition (IC50) in data set [4] worked out at 3.06 nM. In addition, the Papp B→A at 1.5 h, 10 µM in data set [5] came out at 38.6 ×10⁻⁶ cm/s.

With `CO[C@H]1C[C@H]2OC[C@@]2(OC(C)=O)[C@H]2[C@H](OC(=O)c3ccccc3)[C@]3(O)C[C@H](OC(=O)[C@H](O)[C@H](CC(C)C)NC(=O)OC(C)(C)C)C(C)=C([C@@H](OC(=O)N(C)C)C(=O)[C@]12C)C3(C)C`, the inhibition of growth at 1 µM came to 89% in [6] and 101% in data set [1]. Moreover, the Papp A→B at 1.5 h, 10 µM in data set [3] was 8.17 ×10⁻⁶ cm/s. The same molecule came in with an IC50 in data set [4] of 1.7 nM. Also, in data set [5], the Papp B→A at 1.5 h, 10 µM amounted to 32.6 ×10⁻⁶ cm/s.

Take `COC(=O)O[C@H]1C(=O)[C@]2(C)[C@@H](OC)C[C@H]3OC[C@@]3(OC(C)=O)[C@H]2[C@H](OC(=O)c2ccccc2)[C@]2(O)C[C@H](OC(=O)[C@H](O)[C@H](CC(C)C)NC(=O)OC(C)(C)C)C(C)=C1C2(C)C`: the inhibition of growth at 1 µM in [1] was found to be 99.7%. In data set [3], the Papp A→B at 1.5 h, 10 µM came out at 8.87 ×10⁻⁶ cm/s. The molecule further showed an IC50 in data set [4] of 2.9 nM. In addition, the Papp B→A at 1.5 h, 10 µM in [5] was 33.3 ×10⁻⁶ cm/s.

`CO[C@H]1C(=O)[C@]2(C)[C@@H](OC(=O)N(C)C)C[C@H]3OC[C@@]3(OC(C)=O)[C@H]2[C@H](OC(=O)c2ccccc2)[C@]2(O)C[C@H](OC(=O)[C@H](O)[C@@H](NC(=O)c3ccccc3)c3ccccc3)C(C)=C1C2(C)C`: the inhibition of growth at 1 µM in data set [7] was found to be 90.8%; in [6], 88.4%; in data set [8], 85.8%; in data set [9], 89.4%; in [10], 95.6%; in [11] it was 97.8%. Besides, the inhibition of growth at 1 µM was 103% in data set [1] and 87.7% in data set [12]. In addition, the Papp A→B at 1.5 h, 10 µM in [3] is 3.27 ×10⁻⁶ cm/s. It took 64.7 nM to reach half-maximal inhibition in data set [4] (IC50).

As for `COC(=O)O[C@H]1C[C@H]2OC[C@@]2(OC(C)=O)[C@H]2[C@H](OC(=O)c3ccccc3)[C@]3(O)C[C@H](OC(=O)[C@H](O)[C@H](CC(C)C)NC(=O)OC(C)(C)C)C(C)=C([C@@H](OC)C(=O)[C@]12C)C3(C)C`, in [1], the inhibition of growth at 1 µM is 100%. Moreover, in data set [3], the Papp A→B at 1.5 h, 10 µM turned out to be 7.16 ×10⁻⁶ cm/s. Besides, the IC50 in data set [4] was determined as 2.81 nM. Further, the Papp B→A at 1.5 h, 10 µM in data set [5] stood at 36.4 ×10⁻⁶ cm/s.

With `CO[C@H]1C(=O)[C@]2(C)[C@@H](OC)C[C@H]3OC[C@@]3(OC(C)=O)[C@H]2[C@H](OC(=O)c2ccccc2)[C@]23OC(=O)O[C@H]2[C@H](OC(=O)[C@H](O)[C@@H](NC(=O)c2ccccc2)c2ccccc2)C(C)=C1C3(C)C`, the inhibition of growth at 1 µM was 96% in data set [7]; 90.8% in data set [6]; 87.8% in data set [8]; 89.4% in [9]; 96.7% in [10]; 96.6% in data set [11]. Also, the inhibition of growth at 1 µM in [1] was found to be 101%; in [12] it was 87.9%. Moreover, the Papp A→B at 1.5 h, 10 µM in data set [3] worked out at 1.48 ×10⁻⁶ cm/s. In [4], inhibition was half-maximal at 6.93 nM (IC50).

For the molecule `CO[C@H]1C(=O)[C@]2(C)CC[C@H]3OC[C@@]3(OC(C)=O)[C@H]2[C@H](OC(=O)c2ccccc2)[C@]23OC(=O)O[C@H]2[C@H](OC(=O)[C@H](O)[C@@H](NC(=O)OC(C)(C)C)c2ccccc2)C(C)=C1C3(C)C`, the inhibition of growth at 1 µM in data set [7] was determined as 86.3%; in data set [6], 94.4%; in data set [8], 89.1%; in data set [9], 87.3%; in [10], 96%; in [11], 97.7%. For the same molecule, the results for the inhibition of growth at 1 µM in data set [1] and in data set [12] were 99.9% and 84.7%, respectively. In addition, the efflux ratio at 1.5 h, 10 µM in [2] was 9.56. In [3], the Papp A→B at 1.5 h, 10 µM worked out at 2.64 ×10⁻⁶ cm/s. For the same molecule, in data set [4], the IC50 came to 4.49 nM. Besides, the Papp B→A at 1.5 h, 10 µM in data set [5] stood at 25.3 ×10⁻⁶ cm/s.

Consider `CO[C@H]1C(=O)[C@@]2(C)[C@H]([C@H](OC(=O)c3ccccc3)[C@]34OC(=O)O[C@H]3[C@H](OC(=O)[C@H](O)[C@@H](NC(=O)OC(C)(C)C)c3ccccc3)C(C)=C1C4(C)C)[C@]1(OC(C)=O)CO[C@@H]1C[C@@H]2O`, for which the inhibition of growth at 1 µM in data set [7] is 87.1%; in data set [6] it was 92.5%; in data set [8], 86.8%; in [9], 86.6%; in data set [10], 95%; in [11] it was 97.5%. Moreover, the inhibition of growth at 1 µM was 100% in data set [1] and 82.7% in data set [12]. The efflux ratio at 1.5 h, 10 µM in data set [2] worked out at 51. In addition, the Papp A→B at 1.5 h, 10 µM in data set [3] is 0.88 ×10⁻⁶ cm/s. Moreover, the basolateral-to-apical permeability (Papp B→A) at 1.5 h, 10 µM in data set [5] was 44.7 ×10⁻⁶ cm/s.

As for `CO[C@H]1C(=O)[C@]2(C)[C@@H](OC(=O)N(C)C)C[C@H]3OC[C@@]3(OC(C)=O)[C@H]2[C@H](OC(=O)c2ccccc2)[C@]23OC(=O)O[C@H]2[C@H](OC(=O)[C@H](O)[C@H](CC(C)C)NC(=O)OC(C)(C)C)C(C)=C1C3(C)C`, in [2], the efflux ratio at 1.5 h, 10 µM is 2.39. Further, the Papp A→B at 1.5 h, 10 µM in data set [3] amounted to 2.4 ×10⁻⁶ cm/s. Moreover, inhibition in [4] was half-maximal at 21.2 nM (IC50). Moreover, the Papp B→A at 1.5 h, 10 µM in data set [5] was found to be 5.74 ×10⁻⁶ cm/s.

For `COC(=O)O[C@H]1C[C@H]2OC[C@@]2(OC(C)=O)[C@H]2[C@H](OC(=O)c3ccccc3)[C@]34OC(=O)O[C@H]3[C@H](OC(=O)[C@H](O)[C@H](CC(C)C)NC(=O)OC(C)(C)C)C(C)=C([C@@H](OC)C(=O)[C@]12C)C4(C)C`, in data set [2], the efflux ratio at 1.5 h, 10 µM came to 7.81. Moreover, the Papp A→B at 1.5 h, 10 µM in data set [3] came to 0.92 ×10⁻⁶ cm/s. Moreover, in data set [4], inhibition was half-maximal at 2.94 nM (IC50). The Papp B→A at 1.5 h, 10 µM in data set [5] is 7.16 ×10⁻⁶ cm/s.

For `CC(=O)O[C@H]1C(=O)[C@@]2(C)[C@H]([C@H](OC(=O)c3ccccc3)[C@]34OC(=O)O[C@H]3[C@H](OC(=O)[C@H](O)[C@H](CC(C)C)NC(=O)OC(C)(C)C)C(C)=C1C4(C)C)[C@]1(OC(C)=O)CO[C@@H]1C[C@@H]2O` [ORTATAXEL], the inhibition of growth at 1 µM turned out to be 88.7% in data set [7]; 96.7% in [6]; 90.6% in [8]; 87.7% in data set [9]; 96.4% in data set [10]; 96.5% in data set [11]. In addition, the inhibition of growth at 1 µM is 99.5% in [1] and 85.5% in data set [12]. Besides, in data set [2], the efflux ratio at 1.5 h, 10 µM came to 6.84. Moreover, the Papp A→B at 1.5 h, 10 µM in data set [3] was found to be 2.8 ×10⁻⁶ cm/s. Moreover, in data set [5], the Papp B→A at 1.5 h, 10 µM was 19.2 ×10⁻⁶ cm/s.
